Results as given in ChEMBL document CHEMBL1138439, “Synthesis and structure-activity relationship of novel diarylpyrazole imide analogues as CB1 cannabinoid receptor ligands” (Bioorg Med Chem, 2009).

What follows are compounds tested against Cannabinoid receptor 1 (Rattus norvegicus, UniProt P20272) (assay: Displacement of [3H]CP-55940 from CB1R in Sprague-Dawley rat cerebellar membrane). Conditions: not given.
Chain of Cannabinoid receptor 1 (P20272 whole entry): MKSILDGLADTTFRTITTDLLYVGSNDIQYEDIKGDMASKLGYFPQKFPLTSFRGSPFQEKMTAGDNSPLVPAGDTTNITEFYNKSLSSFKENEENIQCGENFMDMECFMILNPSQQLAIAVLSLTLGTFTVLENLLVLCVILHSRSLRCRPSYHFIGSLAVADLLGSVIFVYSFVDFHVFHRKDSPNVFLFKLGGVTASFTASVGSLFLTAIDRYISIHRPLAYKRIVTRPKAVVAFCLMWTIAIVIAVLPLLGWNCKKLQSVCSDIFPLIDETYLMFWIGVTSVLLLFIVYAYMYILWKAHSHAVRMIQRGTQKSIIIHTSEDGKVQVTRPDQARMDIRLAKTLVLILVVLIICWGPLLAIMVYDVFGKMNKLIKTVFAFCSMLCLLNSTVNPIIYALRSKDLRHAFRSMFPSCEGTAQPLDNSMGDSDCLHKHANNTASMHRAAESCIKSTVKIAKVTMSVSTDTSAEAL
Set-up: species or system Cerebellum
With `Cc1c(C(=O)NC(=O)NCC2CCCCC2)nn(-c2ccc(Cl)cc2Cl)c1-c1ccc(Cl)cc1` the IC50 was “ND(Insoluble)”. In the case of `Cc1c(C(=O)NC(=O)NC(C)(C)C)nn(-c2ccc(Cl)cc2Cl)c1-c1ccc(Cl)cc1`, the IC50 is reported as “ND(Insoluble)”.

Same assay, conditions: read-out: IC50
Compound `Cc1c(C(=O)NS(=O)(=O)Cc2ccccc2)nn(-c2ccc(Cl)cc2Cl)c1-c1ccc(Cl)cc1` has an IC50 of over 10000 nM. With `CCC(C)(C)C(=O)N(C)C(=O)c1nn(-c2ccc(Cl)cc2Cl)c(-c2ccc(Cl)cc2)c1C` the IC50 was 227 nM. With `CCCC(CCC)C(=O)N(C)C(=O)c1nn(-c2ccc(Cl)cc2Cl)c(-c2ccc(Cl)cc2)c1C` the IC50 was 247 nM. Compound `Cc1ccc(S(=O)(=O)NC(=O)c2nn(-c3ccc(Cl)cc3Cl)c(-c3ccc(Cl)cc3)c2C)cc1` has an IC50 of over 10000 nM. For `Cc1c(C(=O)NS(=O)(=O)C(C)C)nn(-c2ccc(Cl)cc2Cl)c1-c1ccc(Cl)cc1`, the IC50 was over 10000 nM. `Cc1c(C(=O)NS(=O)(=O)c2ccccc2)nn(-c2ccc(Cl)cc2Cl)c1-c1ccc(Cl)cc1` was tested, and the IC50 was 3640 nM. `Cc1c(C(=O)N(C)C(=O)C(C)(C)C)nn(-c2ccc(Cl)cc2Cl)c1-c1ccc(Cl)cc1` gave an IC50 of 220 nM. Compound `CCC(CC)C(=O)N(C)C(=O)c1nn(-c2ccc(Cl)cc2Cl)c(-c2ccc(Cl)cc2)c1C` has an IC50 of 265 nM. `Cc1c(C(=O)NS(=O)(=O)c2cccc(Cl)c2)nn(-c2ccc(Cl)cc2Cl)c1-c1ccc(Cl)cc1` was tested, and the IC50 was 1200 nM. `Cc1c(C(=O)NS(=O)(=O)c2cccc(F)c2)nn(-c2ccc(Cl)cc2Cl)c1-c1ccc(Cl)cc1` was tested, and the IC50 was over 10000 nM. In the case of `Cc1c(C(=O)N(C)C(=O)C2CCCCC2)nn(-c2ccc(Cl)cc2Cl)c1-c1ccc(Cl)cc1`, the IC50 is reported as 167 nM. `CCCCS(=O)(=O)NC(=O)c1nn(-c2ccc(Cl)cc2Cl)c(-c2ccc(Cl)cc2)c1C` showed an IC50 of over 10000 nM. Compound `Cc1c(C(=O)NS(=O)(=O)c2ccc(F)cc2)nn(-c2ccc(Cl)cc2Cl)c1-c1ccc(Cl)cc1` has an IC50 of 1200 nM. `CCCS(=O)(=O)NC(=O)c1nn(-c2ccc(Cl)cc2Cl)c(-c2ccc(Cl)cc2)c1C` was tested, and the IC50 was over 10000 nM. Work on `Cc1c(C(=O)NS(=O)(=O)c2ccc(Cl)cc2)nn(-c2ccc(Cl)cc2Cl)c1-c1ccc(Cl)cc1` yielded an IC50 of over 10000 nM.

These compounds were tested on Mus musculus (assay: Reduction in body weight of diet induced obese C57BL/6J mouse at 10 mL/kg, po for 14 days). Conditions: not given.
Assay type: functional
Set-up: scale not given: the % may be the effect or the level left
Method in brief: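 Body weight change (g) from start was tracked daily over days 0–14 and compared with a vehicle-treated control group.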
Work on `Cc1c(C(=O)NC(=O)C(C)(C)C)nn(-c2ccc(Cl)cc2Cl)c1-c1ccc(Cl)cc1` yielded an Activity of 2.2%. In the case of `Cc1c(C(=O)NN2CCCCC2)nn(-c2ccc(Cl)cc2Cl)c1-c1ccc(Cl)cc1` [RIMONABANT], the Activity is reported as 11.5%.
